In ChEMBL document CHEMBL1137515, “Alpha-diaminobutyric acid-linked hairpin polyamides” (Bioorg Med Chem, 2007) one finds Ka data, which are given here for seven compounds.

Experiment [1] can be described thus: Binding affinity to pMFST5 forward hairpin binding M site. Summed up: (§1)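 Quantitative DNase I footprinting on the 301 bp 5′ end-labeled PCR product of plasmid pMFST5, using 1 pM to 100 nM polyamide across 11 lanes. DNA was incubated with polyamide or water for 12–16 h at room temperature before DNase I digestion. Equilibrium association constants (M−1) from binding isotherms are the mean of three experiments.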

Experiment [2] is described as follows: Binding affinity to pMFST5 slipped extended S site. Summed up:
as §1

Experiment [3] can be described thus: Binding affinity to pMFST5 overlapped extended O site. The method in brief:
as §1

A short description of experiment [4]: Binding affinity to pMFST ATGGTCA match site. The method in brief: (§2)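 DNase I footprinting titrations on the 5′ end-labeled PCR product of the relevant plasmid (pMFST or pMFST2). DNA was equilibrated with polyamide or water (control) for 12–16 h at room temperature before DNase I cleavage. Binding isotherms gave equilibrium association constants (M−1), reported as the mean of three titrations.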

Experiment [5] is described as follows: Binding affinity to pMFST AACGACT mismatch site A. The method in brief:
as §2

Experiment [6] in a line: Binding affinity to pMFST2 TAGGTGT match site. Summed up: as §2
Experiment [7] is described as follows: Binding affinity to pMFST2 TAGCTGT mismatch site B. Summed up: as §2
Experiment [8] in a line: Binding affinity to pMFST2 TAGGTCT mismatch site A. The method in brief: as §2
The nature of experiment [9]: Binding affinity to pMFST TAGCACA mismatch site B. The method in brief:
as §2

Experiment [10] can be described thus: Binding affinity to pMFST TAGTGGT match site. Summed up:
as §2

Experiment [11] is described as follows: Binding affinity to pMFST TAGTCGT mismatch site B. The method in brief:
as §2

The nature of experiment [12]: Binding affinity to pMFST ATATGGT mismatch site A. The method in brief:
as §2

Turning to `CN(C)CCCNC(=O)CCNC(=O)c1cc(NC(=O)c2cc(NC(=O)c3cc(NC(=O)c4nc(NC(=O)CNC(=O)c5cc(NC(=O)c6cc(NC(=O)c7nc(NC(=O)c8nccn8C)cn7C)cn6C)cn5C)cn4C)cn3C)cn2C)cn1C`, the Ka in [1] was 7 10^8/M; in experiment [2], 1.3 10^9/M; in experiment [3] it was 5.9 10^8/M.

Turning to `CN(C)CCCNC(=O)CCNC(=O)c1cc(NC(=O)c2cc(NC(=O)c3cc(NC(=O)c4nc(NC(=O)[C@@H](CCN)NC(=O)c5cc(NC(=O)c6cc(NC(=O)c7nc(NC(=O)c8nccn8C)cn7C)cn6C)cn5C)cn4C)cn3C)cn2C)cn1C`, the Ka in [1] is 9.8 10^9/M; in experiment [4] it was 4.4 10^9/M; in experiment [3], 4.7 10^9/M; in [5] it was 1.5 10^8/M.

Consider `CN(C)CCCNC(=O)CCNC(=O)c1cc(NC(=O)c2cc(NC(=O)c3cc(NC(=O)c4cc(NC(=O)[C@H](N)CCNC(=O)c5nc(NC(=O)c6cc(NC(=O)c7nc(NC(=O)c8nccn8C)cn7C)cn6C)cn5C)cn4C)cn3C)cn2C)cn1C`, for which the Ka in [6] was 4.4 10^10/M; in [7] it was 1.1 10^9/M; in experiment [8], 1.1 10^10/M.

`CN(C)CCCNC(=O)CCNC(=O)c1cc(NC(=O)c2cc(NC(=O)c3cc(NC(=O)c4nc(NC(=O)[C@H](N)CCNC(=O)c5cc(NC(=O)c6cc(NC(=O)c7nc(NC(=O)c8nccn8C)cn7C)cn6C)cn5C)cn4C)cn3C)cn2C)cn1C`: the figures for the Ka in experiment [4], in experiment [9] and in [5] (in the assay text read “mismatch site C” for “mismatch site A”) were 4.9 10^10/M, 3.9 10^8/M and 1.8 10^10/M, respectively.

`CN(C)CCCNC(=O)CCNC(=O)c1cc(NC(=O)c2cc(NC(=O)c3cc(NC(=O)c4cc(NC(=O)[C@@H](CCN)NC(=O)c5nc(NC(=O)c6cc(NC(=O)c7nc(NC(=O)c8nccn8C)cn7C)cn6C)cn5C)cn4C)cn3C)cn2C)cn1C`: the Ka in experiment [6] was 3 10^8/M; in experiment [8], 8.5 10^7/M.

With `CN(C)CCCNC(=O)CCNC(=O)c1cc(NC(=O)c2cc(NC(=O)c3cc(NC(=O)c4cc(NC(=O)[C@@H](CCN)NC(=O)c5nc(NC(=O)c6nc(NC(=O)CCNC(=O)c7nccn7C)cn6C)cn5C)cn4C)cn3C)cn2C)cn1C`, the figures for the Ka in [10] and in [11] were 8 10^8/M and 6.2 10^7/M, respectively.

With `CN(C)CCCNC(=O)CCNC(=O)c1cc(NC(=O)c2cc(NC(=O)c3cc(NC(=O)c4cc(NC(=O)[C@H](N)CCNC(=O)c5nc(NC(=O)c6nc(NC(=O)CCNC(=O)c7nccn7C)cn6C)cn5C)cn4C)cn3C)cn2C)cn1C`, the Ka is 4.3 10^10/M in experiment [10], 9.9 10^8/M in experiment [12] and 6.2 10^9/M in experiment [11].
